One may read the IC50 as the concentration that gives 50% inhibition.

Data on 9 molecules can be found in ChEMBL document CHEMBL1155787, “Synthesis and biological evaluation of new disubstituted analogues of 6-methoxy-3-(3',4',5'-trimethoxybenzoyl)-1H-indole (BPR0L075), as potential antivascular agents” (Bioorg Med Chem, 2008).

The subject of one experiment is EA.hy 926. The experiment in a line: Induction of morphological changes in human EA.hy 926 cells assessed as rounding up after 2 hrs. The experiment is classed as functional. The essentials: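 EA.hy 926 cells (HUVEC–A549 fusion line) grown in DMEM with 2 mM glutamine, 10% FBS and penicillin/streptomycin at 37 °C, 5% CO2. Plated at 5000 cells/well and exposed in triplicate to 10-fold dilutions for 2 h. Solvent control was 1% DMSO. Wells photographed at the centre. Value is the lowest concentration at which rounding up was seen.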

The species entered for another experiment is Bos taurus. In words: Ratio of IC50 of drug to IC50 of colchicine for calf brain tubulin polymerization. Summed up: (§1)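 Calf brain tubulin purified by three assembly–disassembly cycles, used at a final 2–3 mg/mL in pH 6.6 buffer (0.1 M MES, 0.5 mM MgCl2, 2 mM EGTA, 1 mM GTP). Assembly followed by turbidity at 400 nm at 37 °C.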
Another experiment concerns B16. The experiment in a line: Cytotoxicity against mouse B16 cells assessed as cell viability after 48 hrs by MTT test. The settings on record: B16, 48 h. The experiment is classed as functional, cell-based. The essentials:
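Murine B16 melanoma cells grown in DMEM with 2 mM L-glutamine, 10% FBS and penicillin/streptomycin at 37 °C, 5% CO2. Cells plated at 5000/well. After 24 h, compound added in triplicate at final 0.25 ng/mL to 25 µg/mL in 10-fold dilutions (DMSO stock, 1% DMSO controls). IC50 from 3–7 independent triplicate experiments.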
In general terms: Tetrazolium dyes change colour on reduction, which living cells bring about.

The nature of experiment [1]: Inhibition of tubulin polymerization. The essentials:
as §1

Active and inactive are the calls of the source. No cut-off for these calls is given here.

As for `COc1cc2c(cc1OS(C)(=O)=O)c(C(=O)c1cc(OC)c(OC)c(OC)c1)cn2S(=O)(=O)c1ccccc1`, the Activity in the experiment on EA.hy 926 stood at 10.86 µM. Besides, the Ratio IC50 in the experiment filed under Bos taurus is 15. Further, the IC50 in the experiment with B16 worked out at 3290 nM.

As for `COc1cc2c(C(=O)c3cc(OC)c(OC)c(OC)c3)cn(S(=O)(=O)c3ccccc3)c2cc1OS(C)(=O)=O`, in the experiment with EA.hy 926, the Activity amounted to 1.3 µM. Besides, the Ratio IC50 in the experiment filed under Bos taurus was determined as 18. Besides, the IC50 with B16 was 3140 nM.

Take `COc1cc2c(c(OC)c1OC)-c1ccc(OC)c(=O)cc1[C@@H](NC(C)=O)CC2` [COLCHICINE]: the Activity in the experiment with EA.hy 926 stood at 0.003 µM. In the experiment with B16, the IC50 amounted to 31 nM.

For the molecule `COc1cc(C(=O)c2c[nH]c3c(OS(C)(=O)=O)c(OC)ccc23)cc(OC)c1OC`, in the experiment with EA.hy 926, the Activity was 0.013 µM. Also, the Ratio IC50 in the experiment filed under Bos taurus worked out at 2.7. For the same molecule, the half-inhibitory concentration (IC50) in the experiment on B16 stood at 170 nM.

For `COc1cc2[nH]cc(C(=O)c3cc(OC)c(OC)c(OC)c3)c2cc1OS(C)(=O)=O`, in the experiment on EA.hy 926, the Activity was 14.35 µM. For the same molecule, the outcome in the experiment listed under Bos taurus was inactive. In addition, the IC50 in the experiment on B16 came to 13700 nM.

As to `COc1ccc2c(C(=O)c3cc(OC)c(OC)c(OC)c3)c[nH]c2c1`, the IC50 in experiment [1] came out at 2800 nM; with B16 it was 13 nM. The Activity in the experiment with EA.hy 926 is 0.007 µM. The Ratio IC50 in the experiment filed under Bos taurus was 0.4.

As to `COc1ccc(/C=C\c2cc(OC)c(OC)c(OC)c2)cc1O` [COMBRETASTATIN A4], the results for the IC50 (in experiment [1]; with B16) were 2200 nM and 3 nM, respectively. The Activity in the experiment on EA.hy 926 came to 0.008 µM. For the same molecule, in the experiment filed under Bos taurus, the Ratio IC50 was found to be 0.7.

Take `COc1cc2c(C(=O)c3cc(OC)c(OC)c(OC)c3)c[nH]c2cc1O`: in the experiment on EA.hy 926, the Activity was determined as 8.74 µM. In addition, in the experiment filed under Bos taurus, the Ratio IC50 came to 12. The IC50 in the experiment with B16 came to 5070 nM.

As to `COc1cc2c(C(=O)c3cc(OC)c(OC)c(OC)c3)c[nH]c2cc1OS(C)(=O)=O`, the Activity in the experiment with EA.hy 926 turned out to be 28.71 µM. Further, in the experiment listed under Bos taurus, the outcome was inactive. Further, the IC50 in the experiment with B16 turned out to be 32400 nM.
